From ChEMBL document CHEMBL4706595, “1,3-Oxazine-2-one derived dual-targeted molecules against replicating and non-replicating forms of Mycobacterium tuberculosis” (Eur J Med Chem, 2020)
Values after ≈ are worked out from the molar mass of the structure shown.

Experiments:
[1] = test system: Mycobacterium tuberculosis; experiment: Antimycobacterial activity against replicating Mycobacterium tuberculosis H37Ra assessed as inhibition of bacterial growth incubated for 7 days by MABA assay; type: functional; conditions: time 7 day
[2] = Cytotoxicity against human PBMC assessed as reduction in cell growth after 72 hrs by MTT assay; type: tissue-based
[3] = test system: Mycolicibacterium smegmatis; experiment: Antimycobacterial activity against Mycobacterium smegmatis mc2155 assessed as inhibition of bacterial growth incubated for 48 hrs by broth microdilution method; type: functional; conditions: MC2 155
[4] = test system: Mycobacterium tuberculosis; experiment: Antimycobacterial activity against non-replicating Mycobacterium tuberculosis H37Rv expressing pFCA-LuxAB assessed as bacterial growth inhibition incubated for 10 days under anerobic condition by low oxygen recovery assay; type: functional; conditions: 240 h, time 10 day
[5] = test system: Mycobacterium tuberculosis; experiment: Antimycobacterial activity against replicating Mycobacterium tuberculosis H37Rv assessed as inhibition of bacterial growth incubated for 7 days by MABA assay; type: functional; conditions: time 7 day
[6] = test system: Mycobacterium tuberculosis; experiment: Inhibition of mycolic acid biosynthesis in Mycobacterium tuberculosis H37Ra assessed as reduction in keto-mycolate production at 5XMIC incubated for 7 days by TLC analysis; type: functional; conditions: time 7 day
[7] = test system: Mycobacterium tuberculosis; experiment: Inhibition of mycolic acid biosynthesis in Mycobacterium tuberculosis H37Ra assessed as reduction in methoxy-mycolate production at 5XMIC incubated for 7 days by TLC analysis; type: functional; conditions: time 7 day
[8] = test system: Mycobacterium tuberculosis; experiment: Antimycobacterial activity against Mycobacterium tuberculosis H37Rv ATCC 27294 assessed as inhibition of bacterial growth by agar plate dilution method; type: functional
Outline: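 MIC determined by agar plate dilution method; isoniazid and rifampin run as references.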

[9] = Inhibition of Mycobacterium tuberculosis H37Ra menG assessed as inhibition of 2-methyl-3-(3,7,11-trimethyldodeca-2,6,10-trienyl)naphthalene-1,4-dione formation using 2-(3,7,11-trimethyldodeca-2,6,10-trienyl)naphthalene-1,4-dione as substrate incubated for 3 hrs in presence of SAM by HPLC analysis
[10] = test system: Mycobacterium tuberculosis; experiment: Antimycobacterial activity against dormant Mycobacterium tuberculosis H37Ra assessed as inhibition of bacterial growth at 30 ug/ml incubated for 10 days in presence of Vit-K2 measured following 27 days of culturing on agar plate […] relative to control; type: functional; conditions: dose 30 µg/ml; time 37 day
Outline: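 Dormant H37Ra: 2×10⁶ bacteria/ml in sealed vials, 37 °C, 25 rpm. Cultures with compound (3 or 30 µg/ml) plus 1 mM Vit-K2 grown 10 days, then CFU counted on 7H10 agar after 27 days; comparison with 1 mM Vit-K2 set.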

[11] = test system: Mycobacterium tuberculosis; experiment: Inhibition of mycolic acid biosynthesis in Mycobacterium tuberculosis H37Ra assessed as reduction in alfa-mycolate production at 5XMIC incubated for 7 days by TLC analysis; type: functional; conditions: time 7 day
[12] = Inhibition of Mycobacterium smegmatis mc2155 menG assessed as inhibition of 2-methyl-3-(3,7,11-trimethyldodeca-2,6,10-trienyl)naphthalene-1,4-dione formation using 2-(3,7,11-trimethyldodeca-2,6,10-trienyl)naphthalene-1,4-dione as substrate incubated for 3 hrs in presence of SAM by HPLC analysis; set-up: species or system Mycolicibacterium smegmatis MC2 155

SMILES	MIC [1] [µg/mL]	IC50 [2] [µg/mL]	MIC [3] [µg/mL]	MIC [4] [µg/mL]	MIC [5] [µg/mL]	inhibition (INH) [6] [%]	inhibition (INH) [7] [%]	MIC [8] [µg/mL]	IC50 [9] [µg/mL]	fold change (FC) [10]	inhibition (INH) [11] [%]	IC50 [12] [µg/mL]
CCCCCCCCCOc1ccc(C(=O)OCCCOc2cccc(Nc3nc4ccccc4c(=O)o3)c2)cc1	37.1 (≈ 66.5 µM)	169 (≈ 303 µM)	50 (≈ 89.5 µM)	31 (≈ 55.6 µM)	41.8 (≈ 74.9 µM)	–	–	–	–	–	–	–
CCCCCCCCOc1ccc(C(=O)OCCCOc2cccc(Nc3nc4ccccc4c(=O)o3)c2)cc1	16.2 (≈ 29.8 µM)	154 (≈ 283 µM)	12.5 (≈ 23 µM)	18.9 (≈ 34.8 µM)	12.4 (≈ 22.8 µM)	–	–	–	–	–	–	–
COc1ccc(C(=O)OCCCOc2cccc(Nc3nc4ccccc4c(=O)o3)c2)cc1	8.16 (≈ 18.3 µM)	162 (≈ 364 µM)	> 100	40 (≈ 89.6 µM)	9.71 (≈ 21.7 µM)	–	–	–	–	–	–	–
O=c1oc(Nc2cccc(O)c2)nc2ccccc12	66.2 (≈ 260 µM)	173 (≈ 682 µM)	25 (≈ 98.3 µM)	40.1 (≈ 158 µM)	75.2 (≈ 296 µM)	–	–	–	–	–	–	–
CC(C)=CCC/C(C)=C/COc1ccc(C(=O)OCCCOc2cccc(Nc3nc4ccccc4c(=O)o3)c2)cc1	3.93 (≈ 6.91 µM)	134 (≈ 236 µM)	6.3 (≈ 11.1 µM)	2.94 (≈ 5.17 µM)	3.48 (≈ 6.12 µM)	100	100	3.5 (≈ 6.15 µM)	9.11	2.9	100	11.76
CCCCCCCOc1ccc(C(=O)OCCCOc2cccc(Nc3nc4ccccc4c(=O)o3)c2)cc1	> 100	181 (≈ 341 µM)	> 100	> 100	> 100	–	–	–	–	–	–	–
CCCCCCCC/C=C/CCCCCCCC(=O)Oc1cccc(Nc2nc3ccccc3c(=O)o2)c1	51.4 (≈ 99.2 µM)	179 (≈ 344 µM)	50 (≈ 96.4 µM)	68.9 (≈ 133 µM)	47.4 (≈ 91.3 µM)	–	–	–	–	–	–	–
CCCCC(=O)Oc1cccc(Nc2nc3ccccc3c(=O)o2)c1	> 100	201 (≈ 595 µM)	> 100	> 100	> 100	–	–	–	–	–	–	–
CCCC(=O)Oc1cccc(Nc2nc3ccccc3c(=O)o2)c1	> 100	199 (≈ 615 µM)	> 100	> 100	> 100	–	–	–	–	–	–	–
CCCCCCCCC(=O)Oc1cccc(Nc2nc3ccccc3c(=O)o2)c1	> 100	171 (≈ 434 µM)	> 100	> 100	> 100	–	–	–	–	–	–	–
CCCCCCCC(=O)Oc1cccc(Nc2nc3ccccc3c(=O)o2)c1	> 100	190 (≈ 499 µM)	> 100	> 100	> 100	–	–	–	–	–	–	–
CC(C)=CCOc1ccc(C(=O)OCCCOc2cccc(Nc3nc4ccccc4c(=O)o3)c2)cc1	> 100	190 (≈ 380 µM)	12.5 (≈ 25 µM)	> 100	> 100	–	–	–	–	–	–	–
CCCCCC(=O)Oc1cccc(Nc2nc3ccccc3c(=O)o2)c1	> 100	186 (≈ 529 µM)	> 100	> 100	> 100	–	–	–	–	–	–	–
CCCCCCCC/C=C/CCCCCCCCOc1ccc(C(=O)OCCCOc2cccc(Nc3nc4ccccc4c(=O)o3)c2)cc1	19.6 (≈ 28.7 µM)	150 (≈ 219 µM)	12.5 (≈ 18.3 µM)	35.9 (≈ 52.6 µM)	18.7 (≈ 27.4 µM)	–	–	–	–	–	–	–
CCOc1ccc(C(=O)OCCCOc2cccc(Nc3nc4ccccc4c(=O)o3)c2)cc1	> 100	102 (≈ 223 µM)	> 100	> 100	> 100	–	–	–	–	–	–	–
